This is a sample that favours compounds with a hit; in the whole collection about 2.1% have one here.
Apaf1 inhib: human Apaf-1 inhibition; reconstituted apoptosome caspase-3 activity, DEVD-Rh110 fluorescence; O14727; AID 489030; inhibition, % at 20 µM; actives 0.71% (n = 330,000); active = inhibition of at least 40% at 20 µM;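 note: plate controls were DMSO wells for no effect and DEVD-CHO caspase inhibitor wells for full effect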
Target sequence (O14727 whole entry, looked up): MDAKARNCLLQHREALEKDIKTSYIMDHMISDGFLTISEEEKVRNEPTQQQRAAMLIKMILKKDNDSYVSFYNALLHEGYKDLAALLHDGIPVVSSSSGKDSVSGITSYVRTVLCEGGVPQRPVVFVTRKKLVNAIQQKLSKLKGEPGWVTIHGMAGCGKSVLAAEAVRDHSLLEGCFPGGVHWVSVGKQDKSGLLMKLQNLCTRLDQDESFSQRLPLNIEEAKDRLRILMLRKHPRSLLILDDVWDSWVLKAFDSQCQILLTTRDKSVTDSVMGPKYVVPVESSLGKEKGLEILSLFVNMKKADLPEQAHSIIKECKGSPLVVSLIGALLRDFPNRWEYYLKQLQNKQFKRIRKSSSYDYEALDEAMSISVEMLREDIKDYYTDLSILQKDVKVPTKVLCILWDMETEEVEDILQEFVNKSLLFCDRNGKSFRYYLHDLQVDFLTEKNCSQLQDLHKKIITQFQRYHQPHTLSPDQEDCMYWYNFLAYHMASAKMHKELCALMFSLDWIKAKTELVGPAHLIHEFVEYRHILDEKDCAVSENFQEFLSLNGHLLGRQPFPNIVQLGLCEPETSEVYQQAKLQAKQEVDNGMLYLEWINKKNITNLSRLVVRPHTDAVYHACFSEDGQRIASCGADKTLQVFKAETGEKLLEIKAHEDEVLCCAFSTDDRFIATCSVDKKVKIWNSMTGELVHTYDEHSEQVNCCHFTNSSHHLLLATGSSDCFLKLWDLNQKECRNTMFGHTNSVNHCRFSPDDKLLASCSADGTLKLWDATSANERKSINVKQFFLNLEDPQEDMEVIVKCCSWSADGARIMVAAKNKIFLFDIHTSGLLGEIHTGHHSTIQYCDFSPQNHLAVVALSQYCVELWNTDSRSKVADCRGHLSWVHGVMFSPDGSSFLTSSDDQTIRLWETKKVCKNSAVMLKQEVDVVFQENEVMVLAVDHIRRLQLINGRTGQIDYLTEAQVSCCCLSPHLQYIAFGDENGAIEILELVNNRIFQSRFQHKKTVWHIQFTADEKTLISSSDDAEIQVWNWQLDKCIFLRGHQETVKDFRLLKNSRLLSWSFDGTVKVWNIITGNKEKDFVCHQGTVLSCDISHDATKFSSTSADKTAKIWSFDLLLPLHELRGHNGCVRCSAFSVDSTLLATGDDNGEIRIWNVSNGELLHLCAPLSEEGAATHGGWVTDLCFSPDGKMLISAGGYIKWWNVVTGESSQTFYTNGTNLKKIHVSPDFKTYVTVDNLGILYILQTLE
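System: reconstituted apoptosome with Apaf-1, cytochrome c, caspase-9, procaspase-3, dATP; Signal: Rh110 fluorescence intensity; Schedule: 30 min compound preincubation, 50 min activation, room temperature; Reagent: cytochrome c trigger plus (Z-DEVD)2-Rh110 caspase-3 substrate.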
GSTO1 counter: counter-screen for RBBP9 inhibitors: inhibitors of human GSTO1; actives 1.1% (n = 300,000); AID 1974; inhibition, % at 5.96 µM; recombinant GSTO1, activity-based probe fluorescence polarization; P78417;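 active = inhibition above the campaign mean inhibition plus 3 SD, cut at about 35% in these data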;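 note: 0% = GSTO1-1 with DMSO and 100% = wells lacking GSTO1-1 enzyme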
PP5 inh: inhibitors of human protein phosphatase 5 (PP5); AID 1987; actives 0.18% (n = 320,000); purified PP5c, OMFP substrate fluorescence; inhibition, % at 6.7 µM;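 active = inhibition above the campaign's mean inhibition across all tested compounds plus 3 SD, cut at about 9.5% in these data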;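 note: 0% = DMSO only and 100% = 100 µM cantharidin control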
TDP2 absorb: blocks human TDP2 phosphodiesterase activity. O95551. recombinant TDP2, T5PNP hydrolysis, p-nitrophenol absorbance 415 nm. inhibition, % at 12.8 µM. actives 0.34% (n = 370,000). AID 720702;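 active = inhibition above the mean of all tested compounds plus 3 SD, set per campaign, cut at about 25% in these data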;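 note: 0% = DMSO with enzyme and 100% = buffer with substrate but no TDP2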
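Read-out basis: percent inhibition. System: recombinant human TDP2. Buffer or medium: Mg2+-containing Tris-HCl buffer, pH 7.5. Repeats: single replicate. Timing: reaction 2 h, 37 °C. Benchmarks: high control without enzyme, low control DMSO plus TDP2. Probe or stimulus: 5 mM T5PNP. Doses: 12.8 µM only. Measured by: epi absorbance of p-nitrophenol freed from T5PNP by hydrolysis.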
PP1 inh: blocks human PP1-alpha phosphatase, a PP5 counter-screen; P62136; purified PP1alpha, OMFP fluorescence; inhibition, % at 6.7 µM; actives 0.9% (n = 320,000); AID 2235;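 active = inhibition above the mean inhibition of all tested compounds plus 3 SD, computed separately for each screening campaign, cut at about 15% in these data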
GSTO1 confirm: GSTO1 (human) inhibition, confirmation. shares compounds with GSTO1 counter. recombinant GSTO1, probe fluorescence polarization. inhibition, % at 5.96 µM. actives 54% (n = 2,400). AID 2176;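 active = inhibition above the primary screen's cutoff, its mean inhibition plus 3 SD, cut at about 35% in these data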;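 note: loss of polarization as inhibitors block binding of rhodamine sulfonate ester activity probe; 0% = GSTO1 with DMSO and 100% = wells lacking GSTO1 enzyme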
PP5 conf: confirmation of human PP5 phosphatase inhibitors; shares compounds with PP5 inh; inhibition, % at 6.7 µM; Purified PP5, fluorogenic phosphatase substrate, fluorescence; actives 22% (n = 460); in the data active = inhibition above about 9.5%
PP1 counter 3x: counter-screen for PP5 inhibitors: human PP1 phosphatase inhibition. inhibition, % at 6.7 µM. AID 2355. shares compounds with PP5 inh. actives 4% (n = 460). PP1 enzyme, fluorescent phosphatase substrate; in the data active = inhibition above about 16%
Apaf-1 inh conf2: Apaf-1 inhibition, single-dose confirmed; reconstituted apoptosome, caspase-3 DEVD-Rh110 fluorescence; actives 25% (n = 1,800); inhibition, % at 20 µM; AID 504614; shares compounds with Apaf1 inhib;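 active = mean inhibition of at least 40% at 20 µM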;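 note: plate controls were DMSO wells for no effect and DEVD-CHO caspase inhibitor control wells for full effect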
Rh110 interf inh: Rh110 signal interference in Apaf-1 inhibitor counter-screen. shares compounds with Apaf1 inhib. Rh110 fluorescence interference, quenched caspase reaction. activation (fluorescence interference), % at 20 µM. 1,800 tested, under 10 active;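 active = signal rise of 40% or more at 20 µM, treated as a fluorescence artifact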
Apaf1 inh interf: shows fluorescence interference in the Apaf-1 inhibitor assay format; shares compounds with Apaf1 inhib; fluorescence interference counterscreen, Apaf-1 assay format; IC50, µM; 460 tested, under 10 active; AID 588538; call rule not given here
TDP2 inh conf: human TDP2 inhibition, confirmation | actives 22% (n = 1,100) | inhibition, % at 12.8 µM | shares compounds with TDP2 absorb | recombinant human TDP2, absorbance read-out; in the data active = inhibition above about 25%;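 note: 0% = vehicle with enzyme and 100% = no enzyme buffer only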
* hit, by the source's call.

For O=C1C(O)=C(O)C(=O)c2ccccc21 the results were Apaf1 inhib 92.1*, GSTO1 counter 81.0*, PP5 inh 13.2*, TDP2 absorb 57.5*, PP1 inh 6.0, GSTO1 confirm 68.0*, PP5 conf 14.2*, PP1 counter 3x 28.0*, Apaf-1 inh conf2 66.8*, Rh110 interf inh 7.2, Apaf1 inh interf >100 and TDP2 inh conf 72.2*.
O=C1CC(N2CCOCC2)=NN1c1ccc([N+](=O)[O-])cc1 was read as Apaf1 inhib 94.4*, GSTO1 counter 48.2*, PP5 inh 4.7, TDP2 absorb 65.0*, PP1 inh 1.1, GSTO1 confirm 10.6, Apaf-1 inh conf2 14.9, Rh110 interf inh 5.7 and TDP2 inh conf 5.6.
For COc1ccc(CCNC(=O)c2ccc(NC(=O)CC3SC(N4CCCC4)=NC3=O)cc2)cc1 (centres undefined) the results were Apaf1 inhib 6.7, GSTO1 counter -2.3, PP5 inh -0.2, TDP2 absorb 3.9 and PP1 inh -3.7.
Screening O=S1(=O)N=C(Nc2ccc(O)cc2)c2ccccc21 returned Apaf1 inhib -9.6, GSTO1 counter 7.1, PP5 inh -1.8, TDP2 absorb 8.6 and PP1 inh -0.3.
Screening CCCCCCC12C(=Cc3cc4c(cc31)OCCO4)c1cc(OC)c(OC)cc1C(CC(=O)O)N2C(=O)OC (centres undefined) returned TDP2 absorb -1.1.
COC(=O)CCCC1=CC2=C(c3ccccc3)C(=O)C(C)(OC(=O)C3CCCC3)C(=O)C2=CN1CC(C)C (centres undefined) was read as Apaf1 inhib 40.6*, GSTO1 counter 52.4*, PP5 inh 0.1, TDP2 absorb 24.9*, PP1 inh -1.4, GSTO1 confirm 5.8, Apaf-1 inh conf2 19.4, Rh110 interf inh 4.3 and TDP2 inh conf 14.1.
`CCc1ccc(S(=O)(=O)/N=C2\C=C(Nc3cccc(C(=O)O)c3)C(=O)c3ccccc32)cc1` gave Apaf1 inhib 90.7*, GSTO1 counter 98.2*, PP5 inh 11.2*, TDP2 absorb 69.2*, PP1 inh 13.1, GSTO1 confirm 91.6*, PP5 conf 41.5*, PP1 counter 3x 11.9, Apaf-1 inh conf2 89.6*, Rh110 interf inh 9.7, Apaf1 inh interf >100 and TDP2 inh conf 73.8*.
For COc1ccc(C=C2C(=O)OC(C)(C)OC2=O)cc1OC the results were Apaf1 inhib 4.8, GSTO1 counter 4.1, PP5 inh 1.4, TDP2 absorb 6.8 and PP1 inh -1.9.
`Cc1ccc(/C=N/Nc2ccc(Cl)nn2)cc1` gave Apaf1 inhib -26.7, GSTO1 counter -4.2, PP5 inh 3.5, TDP2 absorb 5.0 and PP1 inh -7.1.
For CC(=O)C1=C(C)OC2(O)c3ccccc3C(=O)C12O (centres undefined) the results were Apaf1 inhib 92.7*, GSTO1 counter 72.1*, PP5 inh 14.4*, TDP2 absorb 56.7*, PP1 inh 8.6, GSTO1 confirm 79.5*, PP5 conf 34.5*, PP1 counter 3x 2.5, Apaf-1 inh conf2 90.1*, Rh110 interf inh 3.7, Apaf1 inh interf >100 and TDP2 inh conf 60.8*.
`CC1=NN(c2ccc(C)cc2C)C(=O)C1C(c1ccccc1O)C1C(=O)N(c2ccc(C)cc2C)N=C1C` (centres undefined) gave Apaf1 inhib 96.9*, GSTO1 counter 55.6*, PP5 inh 0.8, TDP2 absorb 79.1*, PP1 inh -5.3, GSTO1 confirm 10.3, Apaf-1 inh conf2 23.4, Rh110 interf inh -2.1 and TDP2 inh conf 12.2.
Screening O=C(CN1C(=O)NC2(CCCCC2)C1=O)Nc1cccc(Cl)c1Cl returned Apaf1 inhib -12.1, PP5 inh -0.8, TDP2 absorb 9.4 and PP1 inh -2.8.
For CCc1nnc(N/N=C/c2cc(Br)c(O)cc2O)n1N the results were Apaf1 inhib 21.7, GSTO1 counter 67.7*, PP5 inh 2.8, TDP2 absorb 36.7*, PP1 inh -4.6, GSTO1 confirm 12.8 and TDP2 inh conf 3.2.
CCCC(=Nc1ccc(N)cc1)C1=C(O)C(C(=O)OC)C(C)(C)CC1=O (centres undefined) was read as Apaf1 inhib 67.0*, GSTO1 counter 88.2*, PP5 inh 3.1, TDP2 absorb 52.6*, PP1 inh 12.9, GSTO1 confirm 7.7, Apaf-1 inh conf2 -0.8, Rh110 interf inh -5.6 and TDP2 inh conf 11.7.
Screening COc1cc([N+](=O)[O-])c(OC)cc1Nc1ccccc1C(=O)O returned TDP2 absorb 4.0.
Screening CCN(CC)CCCN1C=C2C(=O)C(C)(OC(=O)CCC(=O)OC)C(=O)C=C2C=C1C1CC1 (centres undefined) returned Apaf1 inhib 38.9, GSTO1 counter 24.8, PP5 inh 8.3, TDP2 absorb 20.9 and PP1 inh -0.8.
Screening O=C(O)/C=C/C(=O)Nc1ccc(O)cc1 returned Apaf1 inhib -22.3, GSTO1 counter 58.9*, PP5 inh 2.7, TDP2 absorb 34.3*, PP1 inh 1.4, GSTO1 confirm 7.6 and TDP2 inh conf 30.8*.
For COC(=O)[C@]12C[C@H](CC(=O)NCc3ccc(OC)c(OC)c3)C(=O)N(CCc3ccc(OC)c(OC)c3)C1=C[C@H](C(C)C)O[C@@H]2C1CC1 the results were TDP2 absorb 2.9.
`COC(=O)c1cc(-c2ccc3ccccc3c2)c(=O)n2c1CCC2` gave TDP2 absorb 7.1.
O=C(NC1(O)C(=O)c2ccccc2C1=O)c1ccccc1 was read as Apaf1 inhib 93.5*, GSTO1 counter 76.6*, PP5 inh 14.8*, TDP2 absorb 53.9*, PP1 inh 0.9, GSTO1 confirm 81.8*, PP5 conf 38.7*, PP1 counter 3x 12.7, Apaf-1 inh conf2 96.5*, Rh110 interf inh 1.9, Apaf1 inh interf >100 and TDP2 inh conf 83.9*.
CCCCOCCCNC(=O)C[C@H]1C[C@@]2(C(=O)OC)C(=C[C@H](COCc3ccccc3)O[C@@H]2C)N(Cc2ccco2)C1=O was read as TDP2 absorb 3.2.

High-throughput results: PubChem BioAssay, several laboratories
